Screening results deposited in PubChem by Broad Institute.
ARNT-TACC3 inh = disruptors of human ARNT/TACC3 interaction; AlphaScreen His-ARNT PAS-B/GST-TACC3 binding, luminescence; TACC3 fragment carries E629A point mutation; 390,000 compounds, 0.66% hits; inhibition, % at 9.99 µM;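 active means mean inhibition of replicates at least 50% and at least half of replicates each reaching 50%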;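 further: 0% = complete ARNT plus TACC3 wells and 100% = ARNT alone without TACC3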
CAL PDZ FP-1 = human CAL PDZ-peptide interaction inhibition | purified CAL PDZ, TMR-peptide fluorescence polarization, 1 h | inhibition, % at 20 µM | 330,000 compounds, 0.02% hits;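 active means highest replicate inhibition of at least 40%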;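 further: plate controls were DMSO neutral control wells for no effect and unlabeled competitor peptide control wells for full effect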
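material = purified tagged CAL PDZ domain construct (CerCALP) | compound dosing = 20 µM, one dose | times = 1 h at RT | measured by = fluorescence polarization from S- and P-plane intensities, G-factor corrected | read-out = inhibition from polarization loss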
Dyrk1A ADPGlo = Dyrk1A (rat) kinase inhibition | inhibition, % at 12.5 µM | ADP-Glo luminescence, NFATc1 peptide | 310,000 compounds, 0.43% hits; in the data active means inhibition above about 50%;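 further: plate controls were vehicle with enzyme for no effect and no enzyme for full effect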
CAL PDZ FP-2 = blocks peptide binding to the human CAL PDZ domain. inhibition, % at 24.9 µM. AID 602252. purified CAL PDZ, TMR-peptide fluorescence polarization, 1 h. 300,000 compounds, 0.92% hits;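 active means mean inhibition of at least 30% with at least half of replicates also reaching 30%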;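 further: 0% = DMSO neutral control and 100% = excess unlabeled competitor peptide PRC23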
Numbers without * were called inactive; . = no result shown; + = active, no number. Compounds with a hit are over-represented: about 1.4% of the library has one in this group of screens.

SMILES	ARNT-TACC3 inh	CAL PDZ FP-1	Dyrk1A ADPGlo	CAL PDZ FP-2
COc1ccc(C(=O)N/N=C/c2ccccn2)cc1OC	41	3	.	9
O=S1(=O)N=C(N/N=C/c2cccs2)c2ccccc21	66*	-1	-4	.
COC(=O)C[C@H]1C[C@H]2c3cc(NS(=O)(=O)c4cccc(OC)c4)ccc3O[C@H]2[C@H](CO)O1	-12	.	.	.
Cc1cccc(N(Cc2cc(=O)[nH]c3ccccc23)C(=O)C(C)C)c1	-2	.	6	35*
COc1ccc2c(c1)CC/C(=C/c1ccncc1)C2=O	.	-1	7	-7
CCOc1ccc(NC(=O)CCN2CCN(S(=O)(=O)c3ccc(F)cc3)CC2)cc1	-2	0	-1	74*
C[C@H](O)C#Cc1cnc2c(c1)C(=O)N([C@H](C)CO)C[C@@H](C)[C@@H](CN(C)Cc1ccccn1)O2	12	.	.	.
Cc1c(CCC(=O)O)c(=O)oc2c(C)c(OCc3cc4c(cc3Cl)OCO4)ccc12	-1	-4	-2	95*
COc1cccc(/C=N/N2C(=O)CSC2=S)c1O	67*	1	12	-4
O=C(c1cccc(S(=O)(=O)N2CCCCCC2)c1)N1CCN(c2ccccc2F)CC1	23	-3	5	6
CN1C(=O)c2cc(NC(=O)c3cccs3)ccc2OC[C@H]2O[C@H](CC(=O)N3CCOCC3)CC[C@H]21	-2	.	.	.
CCOC(=O)N1CCN(C(=O)C2CCN(C(=O)c3ccc([N+](=O)[O-])cc3)CC2)CC1	-2	0	4	77*
CN1c2ccc(-c3ccccc3F)cc2[C@@H]2[C@@H](CCN2S(=O)(=O)c2ccccc2)[C@H]1CO	1	.	.	.
Cc1ccc2nc(COC(=O)c3ccc(Cl)nc3)cc(=O)n2c1	0	0	2	46*
O=C(Cn1cc(COc2ccc3ccc(=O)oc3c2)nn1)c1ccc(O)cc1	-3	-1	7	30*
CCC(=O)N(C)C[C@@H]1Oc2cc(C#CC3(O)CCCC3)ccc2S(=O)(=O)N([C@@H](C)CO)C[C@H]1C	-8	.	.	.
COc1ccc(NC(=O)C2CCN(S(=O)(=O)c3ccc(N4CCCC4=O)cc3)CC2)c(OC)c1	3	-2	-6	34*
Oc1c(Br)cc(Br)cc1CNc1cccc2cccnc12	113*	1	3	.
O=C(COC(=O)C1CCC(N2C(=O)C3C4CCC(C4)C3C2=O)CC1)c1ccc(F)cc1 (configuration not stated)	6	0	-7	79*
Cc1ccc(NC(=O)c2cc(NC(=O)c3ccccc3C(=O)O)ccc2N2CCCCC2)cc1	2	-3	3	51*
Cc1ccccc1C(=O)c1cccn1CC(=O)NCCCN1CCCCC1	-9	-1	-3	-3
Cc1cccc(C(=O)NCc2nnc(SCC(=O)NC(C)c3ccccc3)n2C)c1 (configuration not stated)	3	0	-1	-2
CCCNC(=O)C(=O)NCC1CCCN1CC (configuration not stated)	-2	30	.	33*
CC(=O)NC(C)c1cc(F)c2cccnc2c1O (configuration not stated)	74*	0	6	-1
CCCN1[C@@H]2Cn3c(ccc(-c4cccnc4)c3=O)[C@H]1[C@@H](C(=O)NCCc1cn(C)cn1)[C@@H]2CO	2	.	.	.
SMILES	ARNT-TACC3 inh	CAL PDZ FP-1	Dyrk1A ADPGlo	CAL PDZ FP-2
O=C(NC(Cc1ccccc1)C(=O)O)c1ccco1 (configuration not stated)	-18	0	2	32*
Cc1c(C(=O)N2CCCCCC2)nnn1-c1nonc1N	-3	0	2	49*
C[C@@H]1CCCCO[C@@H](CN(C)Cc2ccc(C(=O)O)cc2)[C@@H](C)CN([C@@H](C)CO)C(=O)c2cc(NS(=O)(=O)c3ccccc3)ccc2O1	-3	.	.	.
Cc1cccc(N(CC(=O)NC2CCCCC2)C(=O)CCCC(=O)Nc2ccccn2)c1	-3	-1	-1	74*
Cc1nnc(NC(=O)CSc2nnc(CNC(=O)c3ccccc3)o2)s1	14	-1	0	-3
CO[C@H]1CC[C@H]2CCN(C)C(=O)[C@@H](C)[C@H](OC)CN(C)C(=O)c3cc(C#N)ccc3OC[C@H]1O2	-2	.	.	.
O=C(Cn1[nH]c(=O)c2ccccc2c1=O)OCC(=O)N1CCCc2ccccc21	3	-2	7	69*
COc1cc(/C=c2\s/c(=C\C(=O)C(C)(C)C)[nH]c2=O)cc(OC)c1OC	6	-5	1	-7
CCc1ccc(NC(=S)NCc2cccnc2)cc1	-4	1	.	5
CO[C@H]1CN(C)C(=O)c2ccc(NC(=O)Nc3cccc(F)c3)cc2OC[C@@H](C)N(C(C)=O)C[C@H]1C	5	.	.	.
COCC(=O)N(C)C[C@H]1Oc2cc(-c3ccccc3F)ccc2S(=O)(=O)N([C@H](C)CO)C[C@H]1C	-12	.	.	.
Cc1c(CC(=O)N[C@@H](C)C(=O)O)c(=O)oc2c(C)c3occ(-c4ccccc4)c3cc12	76*	-7	3	-11
O=C(COC(=O)c1cc(-c2cccc3ccccc23)nc2ccccc12)NC1CCS(=O)(=O)C1 (configuration not stated)	-1	-2	3	-3
CCOC(=O)c1c(NC(=O)COC(=O)CNC(=O)c2ccco2)sc(C)c1C	5	-3	7	-7
CC(C)CC1c2[nH]c3ccccc3c2CCN1C(=O)CCC(=O)N(C)C (configuration not stated)	-1	-2	6	-4
CO[C@H]1CN(C)C(=O)c2ccc(NC(=O)C3CCCC3)cc2OC[C@@H](C)N(S(C)(=O)=O)C[C@@H]1C	-5	.	.	.
O=C(c1ccccc1)C(CCc1ccccn1)CCc1ccccn1	1	24	2	47*
Cn1c(=O)[nH]c(=O)c2c1nc(SCCC(=O)O)n2Cc1cccc(Br)c1	-3	1	4	-4
COc1ccc(NC(=O)CN(C)CC(=O)Nc2ccc(Cl)c(S(=O)(=O)N(C)C)c2)cc1	4	-1	.	40*
Cc1cccc(CSc2nn3c(=O)c(C)nnc3s2)c1	.	-2	.	-1
Cc1noc(C)c1S(=O)(=O)Nc1ccc2c(c1)C(=O)N([C@@H](C)CO)C[C@H](C)[C@@H](CN(C)Cc1ccc(C(=O)O)cc1)O2	-5	.	.	.
N#Cc1ccc(COC(=O)c2cnc(Cl)c(Cl)c2)cc1	1	-1	-8	48*
C[C@@H]1CCCCO[C@H](CN(C)Cc2ccc(C(F)(F)F)cc2)[C@H](C)CN([C@H](C)CO)C(=O)c2cc(NC(=O)C3CCCCC3)ccc2O1	1	.	.	.
O=C1CN(C(=O)c2ccccc2[N+](=O)[O-])C(c2ccccc2)c2cc(Br)ccc2N1 (configuration not stated)	2	0	3	.
O=C(Nc1ccncc1)c1c(Cl)cccc1Cl	-2	0	-3	-2
SMILES	ARNT-TACC3 inh	CAL PDZ FP-1	Dyrk1A ADPGlo	CAL PDZ FP-2
CCOCCCNC(=O)CCCC1=NS(=O)(=O)c2ccccc2N1	+	-3	-7	.
CN(C)c1cccc(C(=O)NNC(=O)/C=C/c2cccs2)c1	-1	1	.	77*
COCC#Cc1cnc2c(c1)C(=O)N([C@H](C)CO)C[C@H](C)[C@@H](CN(C)C(=O)CN1CCOCC1)O2	14	.	.	.
COc1ccc(S(=O)(=O)Nc2ccc3c(c2)C(=O)N([C@@H](C)CO)C[C@@H](C)[C@H](CN(C)C(=O)C2CCCCC2)OCCCC[C@H](C)O3)cc1	-9	.	.	.
Cc1ccc(NC(=S)NNC(=O)c2nnn(-c3ccccc3)c2C)cc1	59*	-1	-5	-2
c1ccc(CNc2nc(-c3ccccn3)nc3ccccc23)cc1	70*	-3	-8	-4
